Reference: ChEMBL document CHEMBL1157813, “Novel irreversible fluorescent probes targeting the 18 kDa translocator protein: synthesis and biological characterization” (J Med Chem, 2010)
Calls of active or inactive are those of the source. No cut-off for these calls is given here.

Legend:
[1] = molecular target: Translocator protein (Rattus norvegicus) (UniProt P16257); experiment: Displacement of [3H]Ro5-4864 from TSPO in rat kidney mitochondrial membrane after 180 mins; type: cell membranes
Outline: (§1)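 Rat kidney membranes preincubated with ligand (1 nM to 1 μM) for 0, 10, 30, 60, 90 or 180 min in binding buffer. Stopped with ice-cold 50 mM Tris/HCl pH 7.4, centrifuged 13000g 15 min at 4 °C, pellets washed twice. Residual [3H]Ro 5-4864 binding then measured at 65 μg protein/tube. ln B/B0 plotted against time. Kd and K2 taken from a 1/Kobs vs 1/[D] plot. Duplicates, three experiments.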

Translocator protein [2] = molecular target: T1, Translocator protein (Rattus norvegicus, UniProt P16257); experiment: Displacement of [3H]Ro5-4864 from TSPO in rat kidney mitochondrial membrane; type: cell membranes
Outline: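 IC50 and Ki taken from displacement curves. Bound radioactivity expressed as percent of specific binding. Triplicate determinations pooled from three independent experiments.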

Translocator protein [3] = molecular target: T1, Translocator protein; experiment: Irreversible binding affinity to TSPO in rat kidney mitochondrial membrane; type: cell membranes; outline: as §1
[4] = molecular target: Translocator protein (Rattus norvegicus) (UniProt P16257); experiment: Displacement of [3H]Ro5-4864 from TSPO in rat kidney mitochondrial membrane at 1 to 1000 nM; type: cell membranes; conditions: TDE = time-dependent effect; outline: as §1
[5] = molecular target: Translocator protein (Homo sapiens) (UniProt P30536); experiment: Irreversible binding affinity to TSPO in human U87MG cells at 100 to 500 nM after 20 mins in presence of 10 uM Ro5-4864; type: cell-based; conditions: U-87MG ATCC
Outline: (§2)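 U87MG cells grown in RPMI 1640 with 10% FBS, seeded at 4 × 10^4 cells/well for 24 h. Some wells pretreated with 10 μM Ro 5-4864, then given probe (100, 250, 500 nM) for 20 or 90 min at 37 °C, 5% CO2. Four washes in medium with cysteine, then PBS. Fluorescence read at Ex 485/Em 535 nm. Mean ± SEM, at least three experiments in duplicate.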

[6] = molecular target: Translocator protein (Homo sapiens) (UniProt P30536); experiment: Irreversible binding affinity to TSPO in human U87MG cells at 100 to 500 nM after 90 mins in presence of 10 uM Ro5-4864; type: cell-based; conditions: U-87MG ATCC; outline: as §2

T1 sequence (P16257 whole entry, looked up): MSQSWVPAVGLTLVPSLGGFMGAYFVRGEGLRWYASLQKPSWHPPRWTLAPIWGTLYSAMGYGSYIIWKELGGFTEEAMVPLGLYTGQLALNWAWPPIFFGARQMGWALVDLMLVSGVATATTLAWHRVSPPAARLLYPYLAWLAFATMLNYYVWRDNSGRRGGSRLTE
Chain of Translocator protein (Rattus norvegicus) (P16257 whole entry, looked up): as above
Chain of Translocator protein (Homo sapiens) (P30536 whole entry): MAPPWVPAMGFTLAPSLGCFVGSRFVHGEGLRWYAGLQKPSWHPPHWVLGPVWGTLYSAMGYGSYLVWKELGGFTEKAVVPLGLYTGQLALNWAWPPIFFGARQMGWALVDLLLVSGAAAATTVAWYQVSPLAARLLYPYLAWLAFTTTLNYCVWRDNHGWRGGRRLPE

Row | Activity [1] | IC50 (Translocator protein [2]) [nM] | Ki (Translocator protein [2]) [nM] | Kd (Translocator protein [3]) [nM] | Activity [4] | Activity [5] | Activity [6] | Structure (SMILES)
1 | Dose-dependent effect | 45.6 | 37.9 | 3.17 | tde |  |  | CCCN(CCC)C(=O)C(=O)c1c(-c2ccccc2)[nH]c2ccc(N=C=S)cc12
2 | Dose-dependent effect | 59.7 | 49.5 | 5.07 | tde |  |  | CCCCCCN(CCCCCC)C(=O)C(=O)c1c(-c2ccccc2)[nH]c2ccc(N=C=S)cc12
3 | Dose-dependent effect | 42.2 | 37.6 | 8.31 | tde | inactive | Active | O=C(NCCCCCCNc1ccc([N+](=O)[O-])c2nonc12)C(=O)c1c(-c2ccccc2)[nH]c2ccc(N=C=S)cc12
